A selection: hits, their analogues and other compounds. The true share with any hit is near 1.8%.
NOD2 RIPK2 PPI: inhibitors of human NOD2-RIPK2 interaction | O43353 | inhibition, % at 4.98 µM | 360,000 tested, 0.38% active | CHO BLA complementation NOD2-RIPK2, CCF4 ratio | AID 624267; in the data active means inhibition above about 21%;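 further: 0% = vehicle only and 100% = reference blocker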
TLR9-MyD88 block: blocks human TLR9 binding to MyD88. Q9NR96+Q99836. CHO BLA complementation TLR9-MyD88, CCF4 FRET ratio. inhibition, % at 4.98 µM. 340,000 tested, 0.21% active. AID 504734;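 active means inhibition above the mean over all tested compounds plus 3 SD, cut at about 21% in these data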;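 further: 0% = DMSO only wells and 100% = clavulanate BLA inhibitor control wells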
TLR4 MyD88 comp: blocks binding of human TLR4 to MyD88. O00206+Q99836. HeLa CL3-4 TLR4/MyD88 BLA complementation, FRET ratio. inhibition, % at 8.4 µM. 200,000 tested, 0.18% active. AID 861; in the data active means inhibition above about 25%;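 further: 0% = vehicle and 100% = reference inhibitor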
MC4R ag barr: activates human MC4R beta-arrestin recruitment. U2OS MC4R beta-arrestin complementation, luminescence; percent of melanotan II response, DMSO zero. activation, % at 8.9 µM. 360,000 tested, 0.98% active. AID 540308;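 active means activation above a per-plate cutoff, the mean activation of sample wells on that plate plus 3 SD, cut at about 8% in these data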
Target sequence (P32245 whole entry, looked up): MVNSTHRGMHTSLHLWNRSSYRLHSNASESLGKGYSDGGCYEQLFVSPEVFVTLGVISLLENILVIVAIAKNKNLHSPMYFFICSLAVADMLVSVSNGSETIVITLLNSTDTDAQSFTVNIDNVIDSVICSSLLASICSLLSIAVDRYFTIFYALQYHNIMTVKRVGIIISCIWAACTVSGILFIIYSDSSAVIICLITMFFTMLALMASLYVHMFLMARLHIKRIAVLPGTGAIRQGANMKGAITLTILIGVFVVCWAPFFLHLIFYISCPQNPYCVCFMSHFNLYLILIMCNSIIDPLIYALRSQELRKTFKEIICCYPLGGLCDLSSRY
MC4R antag cAMP: human MC4R antagonism in cAMP assay | MC4R-expressing cells, MTII-stimulated cAMP, LANCE TR-FRET | AID 540295 | 360,000 tested, 0.48% active | inhibition, % at 6.5 µM | P32245;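 active means inhibition above its plate's cutoff, the mean of tested wells on that plate plus 3 SD, cut at about 29% in these data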;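 further: 0% = Melanotan II alone and 100% = Melanotan II plus saturating MCL0020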
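System: U2OS-MC4R stable cell line; Technique: Eu-cAMP/anti-cAMP TR-FRET, emission 671 nm; Repeats: single well per compound; Also added: Melanotan II; Dosing: one concentration, 6.5 µM nominal; Schedule: 30-min compound, 1-h challenge, 1-h detection, room temperature.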
cAMP nonselect: nonselective cAMP signaling inhibitor, MC4R antagonist counter-screen; shares compounds with MC4R antag cAMP; parental U2OS, forskolin cAMP, LANCE TR-FRET; inhibition, % at 6.5 µM; 1,600 tested, 26% active; AID 602193;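 active means mean inhibition over triplicates above the low-control well mean plus 3 SD, set per campaign, cut at about 13% in these data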;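 further: signal is single emission at 671 nm which falls as cellular cAMP rises; 0% = forskolin-stimulated wells and 100% = buffer without forskolin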
MC4R cAMP antag: human MC4R cAMP antagonism confirmation; inhibition, % at 6.5 µM; 1,600 tested, 27% active; AID 602195; MC4R-expressing cells, MTII-stimulated cAMP, TR-FRET; shares compounds with MC4R antag cAMP; in the data active means inhibition above about 29%;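 further: 0% = agonist stimulated wells alone and 100% = agonist stimulated wells plus saturating reference antagonist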
An asterisk follows results filed as active; . = not tested or not shown; ! = a repeat was not active.

SMILES | NOD2 RIPK2 PPI | TLR9-MyD88 block | TLR4 MyD88 comp | MC4R ag barr | MC4R antag cAMP | cAMP nonselect | MC4R cAMP antag
O=C1Nc2ccccc2/C1=C/c1cccnc1 | 7 | 10 | 5 | 0 | -18 | . | .
COc1cccc(CNC(=O)C2CCN(S(=O)(=O)c3ccc4c(c3)OCCO4)CC2)c1 | -1 | -8 | . | -1 | 4 | . | .
O=C(c1ccc(Br)cc1)c1sc(N2CCOCC2)nc1-c1ccccc1 | 4 | -8 | 3 | -4 | 11 | . | .
O=C(Nc1ccc(Nc2ccccc2)cc1)c1ccc(Cl)cc1 | -2 | 6 | . | 4 | 7 | . | .
COc1ccc(C(=O)/C=C/C(=O)N(CC(=O)NC2CCCCC2)Cc2ccccc2OC)c(O)c1 | 0 | 8 | 2 | -6 | 48* | 7 | 14
O=C1OCCC1Sc1nc2ccccc2n1Cc1ccccc1 (centres undefined) | -3 | 2 | 17 | -2 | 30* | 10 | 37*
COc1cccc(C=Cc2nccc3ccccc23)c1OC | 4 | 0 | . | 0 | 1 | . | .
CSc1nnc(NC(=O)c2nc(S(=O)(=O)Cc3cccc(C)c3)ncc2Cl)s1 | 14 | 10 | . | -3 | 59* | 29* | 48*
Cc1ccc(S(=O)(=O)/N=C2/C=C(Sc3ncn[nH]3)C(=O)c3ccccc32)cc1 | -9 | 4 | -6 | -1 | 48* | 27* | 35*
CCOc1ccccc1NC(=O)c1cc(=O)[nH]c2ccc(S(=O)(=O)N3CCOCC3)cc12 | -2 | -5 | . | -1 | -1 | . | .
CCCc1ccc(S(=O)(=O)N2CCN(C(C)C(=O)NCc3ccccc3)CC2)cc1 (centres undefined) | 0 | 3 | . | -1 | 1 | . | .
CCC(=O)N1CCC1(C)C(=O)NS(=O)(=O)c1cccc(C#N)c1 (centres undefined) | -9 | . | . | -2 | -1 | . | .
O=C(c1ccc([N+](=O)[O-])cc1)N(Cc1ccc(Cl)cc1)N1C(=O)CCCC1=O | -3 | 0 | 3 | 4 | 32* | 17* | 32*
CCOC(=O)CSc1nnc(NC(=O)c2cccc([N+](=O)[O-])c2)s1 | 4 | 10 | 2 | -1 | 39* | 3 | 0
CN(CC1CCOCC1)C(=O)CC1C(=O)NCCN1Cc1ccccc1F (centres undefined) | -1 | 4 | . | -3 | 7 | . | .
CC(C)(C)c1ccc(C(CC(=O)O)NC(=O)C23CC4CC(CC(C4)C2)C3)cc1 (centres undefined) | -7 | -3 | . | -1 | 0 | . | .
COC(=O)c1sc(-c2ccc(Cl)cc2)cc1NC(=O)COCC(=O)O | -3 | 8 | . | 2 | 12 | . | .
COc1ccccc1C(=O)COC(=O)c1cccc(S(=O)(=O)N2CCCC2)c1 | -10 | 5 | . | -1 | 1 | . | .
O=C(CNS(=O)(=O)c1ccccc1)NNC(=O)C(Cl)Cl | -6 | 7 | 7 | -2 | 29* | -5 | -13
Cc1cc(C(=O)c2cnc(/N=C/N(C)C)s2)c(F)cc1Cl | -1 | 9 | -7 | -3 | 7 | . | .
CCCCNc1c(-c2cccc(-c3ccc(OC)cc3)c2)nc2ccc(C)cn12 | 7 | -8 | . | 3 | 40* | 15* | 41*
COC(=O)C1=C(C(=O)OC)SC2(S1)C(C(=O)OC)=C(C(=O)OC)SC1=C2c2cccc(C)c2NC1(C)C | 3 | -2 | -9 | 0 | 41* | 11 | 45*
O=C(NCCOc1ccccc1)C1CCC(=O)N(CCN2CCOCC2)C1 (centres undefined) | -3 | 1 | . | 0 | 13 | . | .
COc1ccc(/C=C2/SC(=S)N(CCC(=O)O)C2=O)cc1 | 3 | -7 | -12 | -1 | -3 | . | .
Cc1ccc(S(=O)(=O)N(C)C[C@@H]2OCCCC[C@@H](C)Oc3ccc(NS(=O)(=O)c4c(C)noc4C)cc3C(=O)N([C@H](C)CO)C[C@@H]2C)cc1 | -7 | 2 | . | 1 | 34* | -1 | 3
SMILES | NOD2 RIPK2 PPI | TLR9-MyD88 block | TLR4 MyD88 comp | MC4R ag barr | MC4R antag cAMP | cAMP nonselect | MC4R cAMP antag
COC(=O)C(Cc1ccccc1)NC(=O)CC(C)CC(=O)Nc1ccc(OC)cc1OC (centres undefined) | -5 | -7 | . | 0 | 35* | 9 | 9
CC(C)CNC(=O)c1cccc(NC(=O)c2ccc(Cl)c([N+](=O)[O-])c2)c1 | -14 | 3 | -19 | 2 | 32* | 11 | 15
CC(=O)c1ccc(NC(=O)C2(S(=O)(=O)c3ccccc3)CC2)cc1 | 3 | 0 | 0 | 0 | 30* | 0 | -3
c1ccc(-c2cc3ccccc3nc2N2CCCC2)cc1 | -8 | -9 | -6 | 2 | 6 | . | .
CCCn1c(SC(C)C(=O)N2CCOCC2)nc2ccc(Br)cc2c1=O (centres undefined) | 2 | 1 | . | 0 | -7 | . | .
CCN(CC(=O)Nc1c(C(=O)OC)[nH]c2ccccc12)c1ccc2c(c1)OCO2 | -4 | -4 | 0 | 0 | -17 | . | .
O=C(COc1ccc2c(-c3ccccc3)cc(=O)oc2c1)NC1CCS(=O)(=O)C1 (centres undefined) | -5 | 7 | . | 3 | 14 | . | .
CC(C)N(Cc1ccccc1)C(=O)COC(=O)c1cnc(Cl)c(Cl)c1 | 10 | -5 | . | -4 | 45* | 33* | 52*
CN(CC(=O)Nc1ccc(Cl)c(C(F)(F)F)c1)C(=O)c1cc(=O)c2ccccc2o1 | 6 | -10 | . | -2 | 4 | . | .
CCOC(=O)COc1ccc2c(=O)c(-c3ccccc3)coc2c1 | -3 | 3 | . | -1 | 39* | 19* | 43*
O=C(COC(=O)c1nc(Cl)c(Cl)c(Cl)c1Cl)c1ccc[nH]1 | 12 | 4 | . | -3 | 39* | 11 | 37*
COc1cc(-c2cc(C(=O)Nc3ccc(C)c(S(=O)(=O)N4CCOCC4)c3)c3ccccc3n2)cc(OC)c1OC | -2 | -11 | . | 0 | 32* | 4 | 13
CC1(C)Cc2c(c(N3CCOCC3)nc3sc4c(NCC5CCCO5)nnnc4c23)CS1 (centres undefined) | 3 | -14 | . | 1 | 31* | 0 | -1
CC1CCC/C(=N\NS(=O)(=O)c2ccccc2)C1 (centres undefined) | -11 | 0 | . | 2 | 37* | -1 | -1
Cc1ccc(S(=O)(=O)NCC(=O)OCC(=O)NC(=O)c2cccn2C)cc1 | -14 | 3 | -5 | 2 | 34* | 26* | 40*
O=C(OC1CCOC1=O)c1ccc(S(=O)(=O)N2CCCCCC2)cc1 (centres undefined) | -3 | -2 | -1 | -2 | 10 | . | .
COC(=O)[C@@]12C[C@@H](CC(=O)N3CCCC3)C(=O)N(Cc3ccc4c(c3)OCO4)C1=CCC(C)(C)C2 | -1 | . | . | . | . | . | .
O=C1Nc2cccc3c2N(CCC3)C2=C1CCC2 | -6 | -12 | . | 0 | 30* | 1 | 11
CS(=O)(=O)c1ccc(C(=O)OCC(=O)NC(=O)C2CCCCC2)cc1[N+](=O)[O-] | -10 | 10 | 12 | -4 | 33* | 25* | 43*
Cc1cc(C)cc(-n2c(SCC(=O)Nc3cccc(S(=O)(=O)NC4=NCCCCC4)c3)nc3ccccc3c2=O)c1 | -1 | -10 | -4 | 2 | 29* | 2 | 4

Assay outcomes (PubChem BioAssay)
